Here are results for 33 compounds from ChEMBL document CHEMBL3600299, “Identification of alpha-substituted acylamines as novel, potent, and orally active mGluR5 negative allosteric modulators” (Bioorg Med Chem Lett, 2015).

Data set [1] addresses T1, Metabotropic glutamate receptor 5 (Homo sapiens, UniProt P41594). Nature of the data set: Negative allosteric modulator activity against human mGluR5 expressed in HEK293 cells assessed as inhibition of glutamate-induced inositol phosphate accumulation by IP-one HTRF assay. In kind it is functional, cell-based. Summed up: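 HEK293 cells stably expressing human mGluR5 incubated 60 min with 2.5 lmol/L glutamate, with or without compound. Glutamate-induced inositol phosphate (IP1) accumulation read by IP-One HTRF kit.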
Target sequence in this assay (P41594 whole entry): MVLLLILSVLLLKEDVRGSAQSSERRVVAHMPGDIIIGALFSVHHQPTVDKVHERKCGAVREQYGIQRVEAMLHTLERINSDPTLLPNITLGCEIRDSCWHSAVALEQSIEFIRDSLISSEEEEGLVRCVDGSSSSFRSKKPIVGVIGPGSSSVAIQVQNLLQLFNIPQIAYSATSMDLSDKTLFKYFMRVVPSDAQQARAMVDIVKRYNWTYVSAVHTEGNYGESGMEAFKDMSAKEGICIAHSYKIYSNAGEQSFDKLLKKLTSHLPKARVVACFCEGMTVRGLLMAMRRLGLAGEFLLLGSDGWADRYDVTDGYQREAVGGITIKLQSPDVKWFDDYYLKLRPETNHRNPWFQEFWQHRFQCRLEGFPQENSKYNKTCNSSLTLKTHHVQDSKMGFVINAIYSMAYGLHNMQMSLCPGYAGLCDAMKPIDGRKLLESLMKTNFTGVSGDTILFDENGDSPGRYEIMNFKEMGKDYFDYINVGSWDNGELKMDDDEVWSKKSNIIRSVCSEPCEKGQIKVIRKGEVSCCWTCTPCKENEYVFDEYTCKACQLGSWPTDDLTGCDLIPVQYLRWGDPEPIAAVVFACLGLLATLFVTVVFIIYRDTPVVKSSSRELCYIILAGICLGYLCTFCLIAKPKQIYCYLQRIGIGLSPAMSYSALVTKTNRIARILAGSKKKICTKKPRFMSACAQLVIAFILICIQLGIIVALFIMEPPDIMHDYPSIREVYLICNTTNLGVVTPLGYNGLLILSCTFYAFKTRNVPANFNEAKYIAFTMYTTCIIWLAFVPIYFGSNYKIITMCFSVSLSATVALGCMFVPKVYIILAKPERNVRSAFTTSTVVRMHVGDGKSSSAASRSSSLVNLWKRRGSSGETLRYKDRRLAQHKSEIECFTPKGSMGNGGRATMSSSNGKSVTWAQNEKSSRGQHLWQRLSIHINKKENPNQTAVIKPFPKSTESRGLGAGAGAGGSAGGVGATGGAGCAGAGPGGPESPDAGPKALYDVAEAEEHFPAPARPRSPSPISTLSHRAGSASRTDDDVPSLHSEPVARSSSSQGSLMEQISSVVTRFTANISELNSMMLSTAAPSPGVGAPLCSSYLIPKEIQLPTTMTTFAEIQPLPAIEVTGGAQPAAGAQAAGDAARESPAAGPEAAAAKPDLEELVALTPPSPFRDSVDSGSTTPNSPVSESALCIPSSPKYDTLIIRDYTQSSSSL

Data set [2] concerns the target T1, Metabotropic glutamate receptor 5. Nature of the data set: Negative allosteric modulator activity against human mGluR5 expressed in HEK293 cells assessed as inhibition of glutamate-induced inositol phosphate accumulation at 100 nM by IP-one HTRF assay. In kind it is functional, cell-based.
Target sequence in this assay (P41594 21-1212 limits assumed): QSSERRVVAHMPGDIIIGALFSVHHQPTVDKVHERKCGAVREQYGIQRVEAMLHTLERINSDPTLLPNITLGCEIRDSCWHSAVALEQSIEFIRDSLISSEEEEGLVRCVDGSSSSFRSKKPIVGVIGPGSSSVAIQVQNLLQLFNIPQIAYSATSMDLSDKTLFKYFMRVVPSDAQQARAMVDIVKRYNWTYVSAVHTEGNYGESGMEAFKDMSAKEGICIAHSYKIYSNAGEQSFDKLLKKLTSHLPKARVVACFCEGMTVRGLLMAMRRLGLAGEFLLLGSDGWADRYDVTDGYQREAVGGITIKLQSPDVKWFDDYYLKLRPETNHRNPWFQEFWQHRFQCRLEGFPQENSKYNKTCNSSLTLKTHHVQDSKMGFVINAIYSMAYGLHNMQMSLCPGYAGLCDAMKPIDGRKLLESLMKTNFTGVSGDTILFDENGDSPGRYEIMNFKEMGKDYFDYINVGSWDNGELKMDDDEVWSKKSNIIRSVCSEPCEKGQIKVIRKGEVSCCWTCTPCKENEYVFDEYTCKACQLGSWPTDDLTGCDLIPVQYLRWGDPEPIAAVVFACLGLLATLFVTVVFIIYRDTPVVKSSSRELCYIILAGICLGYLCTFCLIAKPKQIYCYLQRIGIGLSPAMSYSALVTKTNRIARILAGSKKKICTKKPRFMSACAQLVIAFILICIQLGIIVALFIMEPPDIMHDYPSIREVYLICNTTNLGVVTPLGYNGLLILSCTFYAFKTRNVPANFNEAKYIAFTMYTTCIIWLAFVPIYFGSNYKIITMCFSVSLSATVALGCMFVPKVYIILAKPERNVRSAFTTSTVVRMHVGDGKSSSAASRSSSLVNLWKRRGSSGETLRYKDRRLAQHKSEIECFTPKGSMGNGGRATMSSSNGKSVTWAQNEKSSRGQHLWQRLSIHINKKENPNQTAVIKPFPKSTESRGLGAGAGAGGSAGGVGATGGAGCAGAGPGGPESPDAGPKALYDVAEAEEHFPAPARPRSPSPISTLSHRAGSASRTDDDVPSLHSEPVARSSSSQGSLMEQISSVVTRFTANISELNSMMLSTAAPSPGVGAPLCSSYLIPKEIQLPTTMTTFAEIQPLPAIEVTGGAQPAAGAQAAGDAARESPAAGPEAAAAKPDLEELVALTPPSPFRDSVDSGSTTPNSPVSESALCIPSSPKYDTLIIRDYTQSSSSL
In data set [3] the test system is Mus musculus. Nature of the data set: Anxiolytic-like activity in mouse model of stress-induced hyperthermia assessed as reduction in stress-induced hyperthermia response at 1 mg/kg, po dosed 1 hr before first rectal temperature measurement. The data set is classed as functional, organism-based. Summed up: (§1)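 Mice dosed orally with test article in 0.5% methylcellulose vehicle 1 h before first rectal temperature (T1); second rectal temperature (T2) taken 10 min after T1. Basal temperature from T1; SIH response defined as T2–T1. Mean ± SEM, n = 10 per group; one-tailed Williams' test vs vehicle, p <0.025.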

Data set [4] concerns Mus musculus. Nature of the data set: Effect on basal rectal temperature in mouse model of stress-induced hyperthermia at 0.1 to 1 mg/kg, po dosed 1 hr before first rectal temperature measurement. In kind it is ADME, organism-based. Particulars: in vivo. Summed up: as §1

Each structure is given as a SMILES string. The source made the active and inactive calls.

As to `CCC[C@@H](NC(=O)c1cocn1)c1cnc(Nc2ccc(C)nc2)c(Cl)c1`, in data set [1], the IC50 was 0.0233 µM.

In the case of `Cc1ccc(Nc2ncc([C@H](NC(=O)c3nccs3)C(C)C)cc2Cl)cn1`, the 50% inhibitory concentration (IC50) in data set [1] was determined as 0.0075 µM.

`CCC[C@@H](NC(=O)c1nccs1)c1cnc(Nc2cnc(C)s2)c(Cl)c1`: the IC50 in data set [1] was 0.06 µM.

With `CCC[C@@H](NC(=O)c1nccs1)c1cnc(Nc2ccc(F)nc2)c(Cl)c1`, the IC50 in data set [1] amounted to 0.0128 µM.

Regarding `CCC[C@@H](NC(=O)c1nccs1)c1cnc(Nc2ccc(C(F)(F)F)nc2)c(Cl)c1`, the inhibition in data set [2] turned out to be 31%.

As to `COC[C@H](NC(=O)c1nccs1)c1cnc(Nc2ccc(C)nc2)c(Cl)c1`, in data set [1], the IC50 came out at 0.0559 µM.

Take `CC[C@@H](NC(=O)c1nccs1)c1cnc(Nc2ccc(C)nc2)c(Cl)c1`: in data set [1], the IC50 came to 0.0154 µM.

On to `CCC[C@@H](NC(=O)c1cscn1)c1cnc(Nc2ccc(C)nc2)c(Cl)c1`, for which, in data set [1], the IC50 worked out at 0.0312 µM.

In the case of `C=CC[C@@H](NC(=O)c1nccs1)c1cnc(Nc2ccc(C)nc2)c(Cl)c1`, the IC50 in data set [1] is 0.0024 µM. Besides, the outcome in the data set with Mus musculus [3] was Active. Further, the Activity entry in the data set with Mus musculus [4] was “Non-toxic”.

As to `Cc1ccc(Nc2ncc([C@@H](NC(=O)c3nccs3)C3CCC3)cc2Cl)cn1`, the IC50 in data set [1] was > 1 µM.

As to `CCC[C@@H](NC(=O)c1ccccn1)c1cnc(Nc2ccc(C)nc2)c(Cl)c1`, the IC50 in data set [1] turned out to be 0.0278 µM.

`CCC[C@@H](NC(=O)c1nccs1)c1cnc(Nc2ccc(OC)nc2)c(Cl)c1`: in data set [1], the IC50 was found to be 0.0133 µM.

As to `CCCC(NC(=O)c1nccs1)c1cnc(Nc2ccc(C)nc2)c(Cl)c1` (stereo not given), in data set [1], the IC50 turned out to be 0.0287 µM.

Consider `Cc1ccc(Nc2ncc([C@H](NC(=O)c3nccs3)C3CCCCC3)cc2Cl)cn1`, for which the IC50 in data set [1] is 0.0378 µM.

In the case of `CCC[C@@H](NC(=O)c1nc(C)cs1)c1cnc(Nc2ccc(C)nc2)c(Cl)c1`, the IC50 in data set [1] came out at 0.01 µM.

With `CCC[C@@H](NC(=O)c1nccs1)c1cnc(Nc2ccc(C)nc2)c(Cl)c1`, in data set [1], the IC50 was determined as 0.0082 µM.

For `CCC[C@@H](NC(=O)c1nccs1)c1cnc(Nc2cnc(C)nc2)c(Cl)c1`, in data set [1], the IC50 amounted to 0.0439 µM.

For `CC[C@H](NC(=O)c1nccs1)c1cnc(Nc2ccc(C)nc2)c(Cl)c1`, in data set [1], the IC50 is > 1 µM.

Turning to `CCC[C@H](NC(=O)c1nccs1)c1cnc(Nc2ccc(C)nc2)c(Cl)c1`, in data set [1], the IC50 turned out to be 0.978 µM.

As to `C/C=C/C[C@@H](NC(=O)c1nccs1)c1cnc(Nc2ccc(C)nc2)c(Cl)c1`, the IC50 in data set [1] worked out at 0.0088 µM.

As to `Cc1ccc(Nc2ncc([C@H](NC(=O)c3nccs3)C3CCCC3)cc2Cl)cn1`, in data set [1], the IC50 was determined as 0.0166 µM.

On to `CCC[C@@H](NC(=O)c1ccccc1)c1cnc(Nc2ccc(C)nc2)c(Cl)c1`, for which, in data set [2], the inhibition worked out at 30%.

`CCC[C@@H](NC(=O)c1ncc(C)s1)c1cnc(Nc2ccc(C)nc2)c(Cl)c1`: the inhibition in data set [2] worked out at 49%.

For the compound `Cc1ccc(Nc2ncc([C@H](NC(=O)c3nccs3)C3CCC3)cc2Cl)cn1`, the IC50 in data set [1] was 0.0093 µM.

Regarding `Cc1ccc(Nc2ncc([C@H](NC(=O)c3nccs3)C(C)(C)C)cc2Cl)cn1`, the IC50 in data set [1] worked out at 0.0309 µM.

On to `Cc1ccc(Nc2ncc(C3CCCN3C(=O)c3nccs3)cc2Cl)cn1` (stereo not given), for which the IC50 in data set [1] stood at 0.182 µM.

As for `CCCC[C@@H](NC(=O)c1nccs1)c1cnc(Nc2ccc(C)nc2)c(Cl)c1`, the IC50 in data set [1] came out at 0.0309 µM.

Regarding `CCC[C@@H](NC(=O)c1nccs1)c1cnc(Nc2cccnc2)c(Cl)c1`, in data set [1], the IC50 amounted to 0.0714 µM.

On to `Cc1ccc(Nc2ncc([C@@H](NC(=O)c3nccs3)C(C)C)cc2Cl)cn1`, for which the IC50 in data set [1] was determined as 1.05 µM.

In the case of `Cc1ccc(Nc2ncc([C@H](NC(=O)c3nccs3)C3CC3)cc2Cl)cn1`, the IC50 in data set [1] amounted to 0.0097 µM.

On to `Cc1ccc(Nc2ncc([C@@H](Cc3ccccc3)NC(=O)c3nccs3)cc2Cl)cn1`, for which the IC50 in data set [1] was 0.0555 µM.

In the case of `CCC[C@@H](NC(=O)c1ncco1)c1cnc(Nc2ccc(C)nc2)c(Cl)c1`, the IC50 in data set [1] amounted to 0.0422 µM.

With `CCCN(Cc1cnc(Nc2ccc(C)nc2)c(Cl)c1)C(=O)c1nccs1`, the IC50 in data set [1] was 0.584 µM.
